≈ marks a conversion by molar mass, not a printed value. Entries after “also recorded” stand apart in the source; their conditions may differ.
Columns and labels:
[1] = tested on: P. falciparum (D6); assay: in vitro antimalarial activity, plasmodial LDH; assay type: cell-based, Plasmodium falciparum; settings: Plasmodium falciparum, D6, 72 h, read-out: P. falciparum (D6) IC50
[2] = tested on: P. falciparum (W2); assay: in vitro antimalarial activity, plasmodial LDH; assay type: cell-based, Plasmodium falciparum; settings: Plasmodium falciparum, W2, 72 h, read-out: P. falciparum (W2) IC50, CQ-resistant W2 strain, 72 h
In short: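 P. falciparum-infected erythrocytes (2% parasitemia, 2% hematocrit) in RPMI 1640 with 10% human serum and 60 μg/mL amikacin. Exposed to test compound dilutions for 72 h at 37 °C under 90% N2/5% O2/5% CO2. LDH measured with Malstat reagent (30 min, room temperature), then NBT/PES for 1 h in the dark, stopped with 5% acetic acid, read at 650 nm. IC50 from dose-response curves.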

[3] = tested on: SK-MEL, KB, BT-549, SK-OV-3, VERO and LLC-PK1 cells; assay: cytotoxicity, neutral red uptake assay; assay type: cell-based, mammalian; settings: highest test concentration 4760 ng/mL
In short: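 Cells seeded at 25 000/well and allowed 24 h to reach confluence. Test compound was then added and incubated 48 h. Viable cells were counted by a modified neutral red uptake method. The panel was four human cancer lines and two noncancerous mammalian kidney lines. Doxorubicin served as positive control and DMSO as negative control.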

[4] = tested on: P. berghei (sensitive strain); assay: blood-schizontocidal activity against P. berghei infection in mice; assay type: in vivo, Plasmodium berghei; settings: Swiss mice
In short: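 Swiss mice of either sex (about 15–20 g, same age), six per group, inoculated intraperitoneally on day 0 with 1 × 10^7 infected erythrocytes from a donor mouse. Oral test compound at 100, 50, 25 or 10 mg/kg, CQ diphosphate (10 mg/kg/day × 4) or vehicle started 4 h later, on D0 to D+3. Giemsa tail-blood smears on D+4 and D+7. Curative: parasites eliminated, no relapse, all mice surviving to D+60.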

[5] = tested on: L. donovani promastigotes; assay: in vitro antileishmanial activity, alamarBlue assay; assay type: cell-based, Leishmania donovani; settings: Leishmania donovani, 48 h; for IC50: read-out: L. donovani IC50, promastigotes, 48 h; for IC90: read-out: L. donovani IC90, promastigotes, 48 h
[6] = tested on: C. albicans ATCC90028; assay: in vitro antifungal activity; assay type: cell-based, Candida albicans; settings: Candida albicans; for IC50: ATCC90028, read-out: C. albicans IC50; for MFC: ATCC90028, read-out: C. albicans MFC; for MIC: ATCC90028, read-out: C. albicans MIC
In short: (§1)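 Modified NCCLS broth method in Sabouraud dextrose. Inoculum set by OD630 to 1.5 × 10^3 CFU/mL. Test compound serially diluted in 20% DMSO/saline, duplicate wells, up to 20 μg/mL. Incubated 70–74 h at 35 °C; 530 nm read before and after. IC50 is 50% growth inhibition; MIC is no detectable growth. MFC from clear wells subcultured on agar. Amphotericin B control.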

[7] = tested on: C. neoformans ATCC90113; assay: in vitro antifungal activity; assay type: cell-based, Cryptococcus neoformans; settings: Cryptococcus neoformans; for IC50: ATCC90113, read-out: C. neoformans IC50; for MFC: ATCC90113, read-out: C. neoformans MFC; for MIC: ATCC90113, read-out: C. neoformans MIC
In short: as §1

[8] = tested on: A. fumigatus ATCC 90906; assay: in vitro antifungal activity; assay type: cell-based, Aspergillus fumigatus; settings: Aspergillus fumigatus; for IC50: ATCC90906, read-out: A. fumigatus IC50; for MFC: ATCC90906, read-out: A. fumigatus MFC; for MIC: ATCC90906, read-out: A. fumigatus MIC
In short: as §1

[9] = tested on: SA (ATCC29213); assay: in vitro antibacterial activity; assay type: cell-based; settings: Staphylococcus aureus; for IC50: ATCC29213, read-out: IC50 (concentration that affords 50% growth inhibition), SA; for MBC: ATCC29213, read-out: MBC (minimum bactericidal concentration), SA; for MIC: ATCC29213, read-out: MIC, SA
In short: (§2)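 Test compound serially diluted in 20% DMSO/saline and plated in duplicate, up to 20 μg/mL. Inoculum in cation-adjusted Mueller–Hinton broth, pH 7.3, set by OD630 to 5 × 10^5 CFU/mL. Incubated 16–20 h at 35 °C; 530 nm read before and after. IC50 is 50% growth inhibition; MIC is no detectable growth. MBC from clear wells subcultured on agar. Ciprofloxacin control.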

[10] = tested on: MRSA (ATCC33591); assay: in vitro antibacterial activity; assay type: cell-based, methicillin-resistant Staphylococcus aureus; settings: Staphylococcus aureus, ATCC33591|MRSA, read-out: MIC, MRSA
In short: as §2

[11] = tested on: M. intracellulare (ATCC23068); assay: in vitro antibacterial activity, modified alamarBlue procedure; assay type: cell-based, Mycobacterium intracellulare; settings: Mycobacterium intracellulare; for IC50: ATCC23068, read-out: IC50 (concentration that affords 50% growth inhibition), M. intracellulare; for MBC: ATCC23068, read-out: MBC (minimum bactericidal concentration), M. intracellulare; for MIC: ATCC23068, read-out: MIC, M. intracellulare
In short: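 Modified alamarBlue microplate method. Test compound serially diluted in 20% DMSO/saline, duplicate wells, up to 20 μg/mL. Inoculum 2.0 × 10^6 CFU/mL in Middlebrook 7H9 with OADC, pH 7.3, containing 5% alamarBlue. Incubated 70–74 h at 37 °C, 10% CO2; fluorescence 544ex/590em read before and after. MIC: no blue-to-pink change. MBC by subculturing blue wells on agar. Ciprofloxacin control.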

| SMILES | IC50 [1] | IC50 [2] | cytotoxicity CTX [3] | P. berghei blood-schizontocidal activity (mice cured/treated) ([4]; 100 mg/kg/day × 4, oral) | IC50 [6] | MFC [6] | MIC [6] | IC50 [7] | MFC [7] | MIC [7] | IC50 [8] | MFC [8] | MIC [8] | IC50 [9] | MBC [9] | MIC [9] | MIC [10] | IC50 [11] | MBC [11] | MIC [11] | further results |
| --- | --- | --- | --- | --- | --- | --- | --- | --- | --- | --- | --- | --- | --- | --- | --- | --- | --- | --- | --- | --- | --- |
| CCCCOc1c(OC)cc(NC(C)CCCN)c2nc(C(C)(C)C)cc(C)c12 (stereo not drawn) [compound 50, N^4-(5-Butoxy-2-tert-butyl-6-methoxy-4-methylquinolin-8-yl)pentane-1,4-diamine] | 2.2 µg/mL (≈ 5.48 µM) | 0.98 µg/mL (≈ 2.44 µM) | NC (NC, not cytotoxic up to 4760 ng/mL (4.76 μg/mL)) | curative (6/6) | 15 µg/mL (≈ 37.4 µM) | > 20 µg/mL | > 20 µg/mL | 0.58 µg/mL (≈ 1.44 µM) | 2.5 µg/mL (≈ 6.23 µM) | 1.25 µg/mL (≈ 3.11 µM) | 14.7 µg/mL (≈ 36.6 µM) | > 20 µg/mL | > 20 µg/mL | 3.49 µg/mL (≈ 8.69 µM) | 10 µg/mL (≈ 24.9 µM) | 5 µg/mL (≈ 12.5 µM) | 5 µg/mL (≈ 12.5 µM) | 5.97 µg/mL (≈ 14.9 µM) | 20 µg/mL (≈ 49.8 µM) | 10 µg/mL (≈ 24.9 µM) | P. berghei blood-schizontocidal activity (mice cured/treated) ([4]; 50 mg/kg/day × 4, oral): suppressive activity; also recorded: active (4/6); IC50 [5]: 1.5 µg/mL (≈ 3.74 µM); IC90 [5]: 3.65 µg/mL (≈ 9.09 µM) |
| CCCCCOc1c(OC)cc(NC(C)CCCN)c2nc(C(C)(C)C)cc(C)c12 (stereo not drawn) [compound 51, N^4-(5-Pentyloxy-2-tert-butyl-6-methoxy-4-methylquinolin-8-yl)pentane-1,4-diamine] | 4.5 µg/mL (≈ 10.8 µM) | 3.8 µg/mL (≈ 9.14 µM) | NC (NC, not cytotoxic up to 4760 ng/mL (4.76 μg/mL)) | inactive (0/6) | > 20 µg/mL | > 20 µg/mL | > 20 µg/mL | 4.45 µg/mL (≈ 10.7 µM) | 20 µg/mL (≈ 48.1 µM) | 20 µg/mL (≈ 48.1 µM) | > 20 µg/mL | > 20 µg/mL | > 20 µg/mL | 18.9 µg/mL (≈ 45.5 µM) | > 20 µg/mL | > 20 µg/mL | 20 µg/mL (≈ 48.1 µM) | 10.8 µg/mL (≈ 25.9 µM) | 20 µg/mL (≈ 48.1 µM) | 20 µg/mL (≈ 48.1 µM) | IC50 [5]: 16.2 µg/mL (≈ 38.9 µM); IC90 [5]: 23.9 µg/mL (≈ 57.4 µM) |
| CCCCCOc1c(OC)cc(NC(C)CCCNC(=O)C(N)CCCCN)c2nc(C(C)(C)C)ccc12 (stereo not drawn) [compound 92, 2,6-Diamino-N-(4-(2-tert-butyl-6-methoxy-5-(pentyloxy)quinolin-8-ylamino)-pentyl)hexanamide] | 0.11 µg/mL (≈ 0.208 µM) | 0.052 µg/mL (≈ 0.0982 µM) | NC (NC, not cytotoxic up to 4760 ng/mL (4.76 μg/mL)) | 100% cure and curative (6/6) | > 20 µg/mL | > 20 µg/mL | > 20 µg/mL | 10.9 µg/mL (≈ 20.5 µM) | > 20 µg/mL | > 20 µg/mL | > 20 µg/mL | > 20 µg/mL | > 20 µg/mL | > 20 µg/mL | > 20 µg/mL | > 20 µg/mL | > 20 µg/mL | > 20 µg/mL | > 20 µg/mL | > 20 µg/mL | P. berghei blood-schizontocidal activity (mice cured/treated) ([4]; 25 mg/kg/day × 4, oral): inactive (0/6); P. berghei blood-schizontocidal activity (mice cured/treated) ([4]; 50 mg/kg/day × 4, oral): suppressive activity; also recorded: active (4/6) |
| CCCCCCOc1c(OC)cc(NC(C)CCCNC(=O)C(N)CCCCN)c2nc(C(C)(C)C)ccc12 (stereo not drawn) [compound 99, 2,6-Diamino-N-(4-(2-tert-butyl-5-(hexyloxy)-6-methoxyquinolin-8-ylamino)-pentyl)hexanamide] | 0.09 µg/mL (≈ 0.166 µM) | 0.036 µg/mL (≈ 0.0662 µM) | NC (NC, not cytotoxic up to 4760 ng/mL (4.76 μg/mL)) | 100% cure and curative (6/6) | > 20 µg/mL | > 20 µg/mL | > 20 µg/mL | 18.6 µg/mL (≈ 34.3 µM) | > 20 µg/mL | > 20 µg/mL | > 20 µg/mL | > 20 µg/mL | > 20 µg/mL | > 20 µg/mL | > 20 µg/mL | > 20 µg/mL | > 20 µg/mL | > 20 µg/mL | > 20 µg/mL | > 20 µg/mL | P. berghei blood-schizontocidal activity (mice cured/treated) ([4]; 25 mg/kg/day × 4, oral): inactive (0/6); P. berghei blood-schizontocidal activity (mice cured/treated) ([4]; 50 mg/kg/day × 4, oral): suppressive activity; also recorded: active (3/6) |
| CCCCCCCOc1c(OC)cc(NC(C)CCCNC(=O)C(N)CCCNC(=N)N)c2nc(C(C)(C)C)ccc12 (stereo not drawn) [compound 111, 2-Amino-N-(4-(2-tert-butyl-5-(heptyloxy)-6-methoxyquinolin-8-ylamino)pentyl)-5-guanidinopentanamide] | 0.39 µg/mL (≈ 0.666 µM) | 0.24 µg/mL (≈ 0.41 µM) | NC (NC, not cytotoxic up to 4760 ng/mL (4.76 μg/mL)) | 100% cure and curative (6/6) | > 20 µg/mL | > 20 µg/mL | > 20 µg/mL | 13.2 µg/mL (≈ 22.6 µM) | > 20 µg/mL | > 20 µg/mL | > 20 µg/mL | > 20 µg/mL | > 20 µg/mL | > 20 µg/mL | > 20 µg/mL | > 20 µg/mL | > 20 µg/mL | > 20 µg/mL | > 20 µg/mL | > 20 µg/mL | P. berghei blood-schizontocidal activity (mice cured/treated) ([4]; 25 mg/kg/day × 4, oral): inactive (0/6); P. berghei blood-schizontocidal activity (mice cured/treated) ([4]; 50 mg/kg/day × 4, oral): 100% cure and curative (6/6) |
| CCCCCCCCOc1c(OC)cc(NC(C)CCCNC(=O)C(N)Cc2ccccc2)c2nc(C(C)(C)C)ccc12 (stereo not drawn) [compound 121, 2-Amino-N-(4-(2-tert-butyl-6-methoxy-5-(octyloxy)quinolin-8-ylamino)pentyl)-3-phenylpropanamide] | > 4.76 µg/mL | > 4.76 µg/mL | NC (NC, not cytotoxic up to 4760 ng/mL (4.76 μg/mL)) | 100% cure and curative (6/6) | > 20 µg/mL | > 20 µg/mL | > 20 µg/mL | 17.3 µg/mL (≈ 29.3 µM) | > 20 µg/mL | > 20 µg/mL | > 20 µg/mL | > 20 µg/mL | > 20 µg/mL | 7.79 µg/mL (≈ 13.2 µM) | > 20 µg/mL | > 20 µg/mL | > 20 µg/mL | > 20 µg/mL | > 20 µg/mL | > 20 µg/mL | P. berghei blood-schizontocidal activity (mice cured/treated) ([4]; 25 mg/kg/day × 4, oral): inactive (0/6); P. berghei blood-schizontocidal activity (mice cured/treated) ([4]; 50 mg/kg/day × 4, oral): suppressive activity; also recorded: active (3/6); IC50 [5]: 11.8 µg/mL (≈ 20 µM); IC90 [5]: 28.7 µg/mL (≈ 48.5 µM) |

From PMC6045484 (ACS Omega, 2018)
